Data from ChEMBL document CHEMBL1142300, “4-Aminopyrimidine tetrahydronaphthols: a series of novel vanilloid receptor-1 antagonists with improved solubility properties” (Bioorg Med Chem Lett, 2008).
Values after ≈ are worked out from the molar mass of the structure shown.

Legend:
[1] = target: Transient receptor potential cation channel subfamily V member 1 (Rattus norvegicus, UniProt O35433); test: Antagonist activity at rat TRPV1 expressed in CHO cells assessed as inhibition of capsaicin-induced calcium mobilization; format: functional, cell-based
In short: (§1)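 Inhibition of capsaicin-evoked 45Ca2+ uptake into CHO cells stably expressing human or rat TRPV1; IC50 taken as mean of at least three measurements ± SEM. Compounds were also run separately for agonist activity.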

[2] = target: Transient receptor potential cation channel subfamily V member 1 (Homo sapiens, UniProt Q8NER1); test: Antagonist activity at human TRPV1 expressed in CHO cells assessed as inhibition of capsaicin-induced calcium mobilization; format: functional, cell-based; in short: as §1
[3] = AUC in rat at 5 mg/kg, po; format: ADME, organism-based; set-up: dose 5 mg/kg, route oral; settings: plasma
[4] = Bioavailability in rat at 5 mg/kg, po; format: ADME, organism-based; settings: in vivo
[5] = Solubility in aqueous 0.01 N HCL; format: physicochemical
In short: (§2)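 Thermodynamic solubility determined on a high-throughput automated platform in three aqueous media: 0.01 N HCl, phosphate-buffered saline pH 7.4, and simulated intestinal fluid pH 6.8.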

[6] = Clearance in iv dosed rat; format: ADME, organism-based; settings: in vivo
[7] = Solubility in simulated intestinal fluid at pH 6.8; format: physicochemical; in short: as §2
[8] = (§3) Half life in iv dosed rat; format: ADME, organism-based; settings: in vivo
[9] = Solubility in phosphate buffered saline at pH 7.4; format: physicochemical; in short: as §2
[10] = system: Rattus norvegicus; test: as §3; format: ADME, organism-based; settings: in vivo
[11] = AUC in rat at 3 mg/kg, po; format: ADME, organism-based; set-up: dose 3 mg/kg, route oral; settings: plasma
[12] = aqueous 0.01 N HCl, read-out: Solubility
[13] = simulated intestinal fluid, read-out: Solubility

Chain of Transient receptor potential cation channel subfamily V member 1 (Homo sapiens, UniProt Q8NER1) (Q8NER1 whole entry): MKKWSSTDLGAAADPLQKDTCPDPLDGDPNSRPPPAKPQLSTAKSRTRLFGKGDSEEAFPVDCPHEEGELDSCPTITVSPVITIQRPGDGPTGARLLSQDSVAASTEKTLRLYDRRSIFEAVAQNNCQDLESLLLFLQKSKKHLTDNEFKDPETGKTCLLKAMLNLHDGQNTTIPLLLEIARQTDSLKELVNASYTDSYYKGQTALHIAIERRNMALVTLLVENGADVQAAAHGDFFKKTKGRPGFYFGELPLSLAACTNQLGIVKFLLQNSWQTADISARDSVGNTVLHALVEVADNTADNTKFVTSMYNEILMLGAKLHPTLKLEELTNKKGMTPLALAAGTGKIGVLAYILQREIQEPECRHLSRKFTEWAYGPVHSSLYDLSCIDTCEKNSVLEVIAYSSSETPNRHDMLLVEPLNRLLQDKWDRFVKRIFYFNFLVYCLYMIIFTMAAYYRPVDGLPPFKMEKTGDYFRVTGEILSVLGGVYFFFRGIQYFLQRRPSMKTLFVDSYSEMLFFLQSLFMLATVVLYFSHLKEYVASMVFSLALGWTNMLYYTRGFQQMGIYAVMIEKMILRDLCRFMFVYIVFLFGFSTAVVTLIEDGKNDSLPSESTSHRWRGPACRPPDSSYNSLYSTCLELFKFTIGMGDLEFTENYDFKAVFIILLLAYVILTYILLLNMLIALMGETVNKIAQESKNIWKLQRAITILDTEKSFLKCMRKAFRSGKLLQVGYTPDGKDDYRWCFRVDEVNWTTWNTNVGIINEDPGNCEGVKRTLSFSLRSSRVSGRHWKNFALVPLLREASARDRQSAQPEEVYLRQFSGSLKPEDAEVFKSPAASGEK
Chain of Transient receptor potential cation channel subfamily V member 1 (Rattus norvegicus, UniProt O35433) (O35433 whole entry): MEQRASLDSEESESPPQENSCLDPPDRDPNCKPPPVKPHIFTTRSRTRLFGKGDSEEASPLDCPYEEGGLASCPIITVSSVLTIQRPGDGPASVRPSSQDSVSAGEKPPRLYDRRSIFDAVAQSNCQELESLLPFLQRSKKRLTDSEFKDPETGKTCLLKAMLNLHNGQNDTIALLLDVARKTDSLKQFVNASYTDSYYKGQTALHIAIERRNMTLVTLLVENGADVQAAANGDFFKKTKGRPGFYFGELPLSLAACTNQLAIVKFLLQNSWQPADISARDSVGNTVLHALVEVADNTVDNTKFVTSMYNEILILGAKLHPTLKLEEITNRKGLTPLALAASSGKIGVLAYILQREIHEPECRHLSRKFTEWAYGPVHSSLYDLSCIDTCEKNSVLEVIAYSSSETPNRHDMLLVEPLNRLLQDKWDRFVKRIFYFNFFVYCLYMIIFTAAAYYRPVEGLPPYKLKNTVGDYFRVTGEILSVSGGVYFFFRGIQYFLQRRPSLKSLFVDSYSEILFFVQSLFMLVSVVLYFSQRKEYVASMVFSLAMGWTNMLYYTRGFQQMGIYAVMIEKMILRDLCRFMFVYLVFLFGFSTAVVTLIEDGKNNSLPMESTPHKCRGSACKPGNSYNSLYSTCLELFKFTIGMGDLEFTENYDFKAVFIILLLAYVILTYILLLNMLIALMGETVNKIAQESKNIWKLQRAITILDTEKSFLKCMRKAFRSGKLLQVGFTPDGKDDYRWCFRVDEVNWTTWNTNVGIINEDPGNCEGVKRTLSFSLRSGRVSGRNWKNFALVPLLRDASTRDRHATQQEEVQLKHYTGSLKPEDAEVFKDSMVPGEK

Row | Structure (SMILES) | IC50 [1] [nM] | IC50 [2] [nM] | Solubility ([5]; buffer) [mg/mL] | Solubility ([9]; buffer) [µg/mL] | other results
1 | CSc1cccc(NC(=O)Nc2cccc3ccc(O)cc23)c1 | 35 | 13 |  |  | 
2 | OC1CCc2c(Cl)ccc(Nc3cc(-c4ccc(C(F)(F)F)cc4)ncn3)c2C1 (centres undefined) |  |  |  |  | AUC [3]: 3400 ng·h/mL; bioavailability [4]: 34%
3 | OC1CCc2c(Br)ccc(Nc3cc(-c4ccc(C(F)(F)F)cc4)ncn3)c2C1 (centres undefined) | 9.6 | 2.1 |  |  | Solubility [5, 12]: 0.0072 mg/mL (≈ 15.5 µM); clearance [6]: 6.5 mL/min/kg; AUC [3]: 7600 ng·h/mL; bioavailability [4]: 60%; Solubility [7, 13]: 73 µg/mL (≈ 157 µM); half-life [8]: 330 min; Solubility ([9]; phosphate buffered saline, read-out: Solubility): 7.7 µg/mL (≈ 16.6 µM)
4 | OC1CCc2cccc(Nc3cc(-c4ccc(C(F)(F)F)cc4)ncn3)c2C1 (single isomer, unassigned; (+)) | 5.7 | 0.58 | 0.18 (≈ 467 µM) | 5.6 (≈ 14.5 µM) | Solubility ([7]; simulated gi fluid): 60 µg/mL (≈ 156 µM); t1/2 [10]: 1.2 h
5 | OC1CCc2cccc(Nc3cc(-c4ccc(C(F)(F)F)cc4)ncn3)c2C1 (single isomer, unassigned; (-)) | 5.5 | 0.62 |  | 9.1 (≈ 23.6 µM) | Solubility [5, 12]: 0.16 mg/mL (≈ 415 µM); clearance [6]: 96.7 mL/min/kg; Solubility [7, 13]: 85 µg/mL (≈ 221 µM); half-life [8]: 54 min
6 | OC1CCc2cccc(Nc3cc(-c4ccc(C(F)(F)F)cc4)ncn3)c2C1 (stereo in doubt; 4) | 3.1 | 0.65 | 0.19 (≈ 493 µM) | 23 (≈ 59.7 µM) | 
7 | CC(=O)Nc1nc2c(Oc3cc(-c4ccc(C(F)(F)F)cc4)ncn3)cccc2s1 [AMG-517] |  |  | < 0.0001 | < 0.1 | AUC [11]: 5300 ng·h/mL; Solubility ([7]; simulated gi fluid): 0.66 µg/mL (≈ 1.53 µM)
